17 molecules from ChEMBL document CHEMBL1125819, “Novel benzamides as selective and potent gastrokinetic agents. 2. Synthesis and structure-activity relationships of 4-amino-5-chloro-2-ethoxy-N-[[4-(4-fluorobenzyl)-2- morpholinyl]methyl] benzamide citrate (AS-4370) and related compounds” (J Med Chem, 1991) can be followed below.

Data set [1] deals with Mus musculus. The experiment in a line: Gastric emptying of phenol red semisolid meal in mouse at the dose of 0.5 mg/kg administered perorally. The settings on record: route oral. In kind it is functional. Summed up: (§1)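 Mice received oral test article in 0.5% tragacanth, four or five animals per dose. Emptying of a phenol red semisolid meal was expressed as percent enhancement over the mean of 0.5% tragacanth controls. Significance was tested by Duncan's multiple range test.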

The subject of data set [2] is Mus musculus. As to the kind of experiment: Gastric emptying of phenol red semisolid meal in mouse at the dose of 1.0 mg/kg administered perorally. The format is functional. The conditions noted are these: route oral. Summed up: as §1
For data set [3], the system named is Mus musculus. As to the kind of experiment: Toxicity tested in mouse and expressed as number of dead mouse / number of mouse used after a dose of 1.0 g/kg perorally; ++ moderate toxicity. The format is organism-based. The settings on record: in vivo, po, 1000 mg/kg. The method, boiled down:
(§2)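 Male ddY mice (18–25 g), groups of 10, given test compound dissolved or suspended in 0.5% tragacanth solution at a single oral dose of 1.0 g/kg. Mortality observed over 7 days after dosing and scored as dead/used per group; + corresponds to 0–2/10 dead.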

Data set [4] concerns Rattus norvegicus. The experiment in a line: Gastric emptying of phenol red semisolid meal in rats at the dose of 0.5 mg/kg administered perorally. In kind it is functional. The settings on record: route oral.
Data set [5] relates to Rattus norvegicus. As to the kind of experiment: Gastric emptying of phenol red semisolid meal in rats at dose of 2.0 mg/kg, administered perorally. The format is functional. The settings on record: route oral.
Data set [6] relates to Rattus norvegicus. The experiment in a line: Gastric emptying of resin solid meal in rats at the dose of 2.0 mg/kg administered perorally. In kind it is functional. The conditions noted are these: route oral.
The test system of data set [7] is Mus musculus. As to the kind of experiment: Toxicity tested in mouse and expressed as number of dead mouse / number of mouse used after a dose of 1.0 g/kg perorally; +++ potent toxicity. In kind it is organism-based. The conditions noted are these: in vivo, po, 1000 mg/kg. Summed up: as §2
Data set [8] deals with Serotonin 1 (5-HT1) receptor (Rattus norvegicus, UniProt P28564+P30940+P19327+P28565). As to the kind of experiment: Inhibitory activity against 5-hydroxytryptamine 1 receptor by 3H ligand binding experiments. The format is protein assay. The method, boiled down:
(§3)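 Competition binding on rat brain synaptic membranes at 10 mg wet tissue per assay, with compounds at 0.01–1000 μM. Radioligand and tissue: S1, [3H]serotonin, frontal cortex; S2, [3H]spiperone, frontal cortex; α1, [3H]WB-4101, whole brain; α2, [3H]clonidine, whole brain. Assays ended by rapid filtration and scintillation counting. IC50 was derived by probit analysis.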

Data set [9] concerns the target T1, Adrenergic receptor alpha-1 (Rattus norvegicus, UniProt P15823+P23944+P43140).
T1 sequence (P15823 whole entry): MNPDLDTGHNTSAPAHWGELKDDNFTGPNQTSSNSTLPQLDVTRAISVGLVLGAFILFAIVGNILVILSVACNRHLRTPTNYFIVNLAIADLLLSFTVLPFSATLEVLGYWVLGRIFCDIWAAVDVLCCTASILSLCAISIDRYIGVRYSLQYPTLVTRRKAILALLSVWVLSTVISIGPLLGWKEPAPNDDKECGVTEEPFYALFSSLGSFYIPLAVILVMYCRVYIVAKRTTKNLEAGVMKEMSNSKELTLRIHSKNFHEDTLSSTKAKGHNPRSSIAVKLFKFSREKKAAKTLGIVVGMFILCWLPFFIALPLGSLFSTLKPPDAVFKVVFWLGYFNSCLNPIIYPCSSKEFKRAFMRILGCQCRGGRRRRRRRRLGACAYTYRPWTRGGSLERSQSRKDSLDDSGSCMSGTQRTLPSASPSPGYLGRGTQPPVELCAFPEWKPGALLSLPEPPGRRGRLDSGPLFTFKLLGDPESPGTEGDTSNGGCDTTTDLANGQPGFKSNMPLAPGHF
T1 sequence (P23944 whole entry): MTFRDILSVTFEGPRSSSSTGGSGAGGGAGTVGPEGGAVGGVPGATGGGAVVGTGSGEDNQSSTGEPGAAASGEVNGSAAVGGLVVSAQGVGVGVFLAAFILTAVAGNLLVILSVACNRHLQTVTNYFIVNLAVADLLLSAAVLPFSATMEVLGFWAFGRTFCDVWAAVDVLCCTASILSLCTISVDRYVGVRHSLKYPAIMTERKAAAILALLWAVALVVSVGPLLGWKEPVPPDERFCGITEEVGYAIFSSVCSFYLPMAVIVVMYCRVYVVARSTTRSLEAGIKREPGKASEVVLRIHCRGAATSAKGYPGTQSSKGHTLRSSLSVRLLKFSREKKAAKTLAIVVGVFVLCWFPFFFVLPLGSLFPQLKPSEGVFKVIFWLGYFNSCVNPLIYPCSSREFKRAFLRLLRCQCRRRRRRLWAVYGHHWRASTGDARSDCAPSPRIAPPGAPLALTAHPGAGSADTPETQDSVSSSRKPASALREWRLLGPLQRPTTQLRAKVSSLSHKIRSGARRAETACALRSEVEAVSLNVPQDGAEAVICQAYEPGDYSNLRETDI
T1 sequence (P43140 whole entry): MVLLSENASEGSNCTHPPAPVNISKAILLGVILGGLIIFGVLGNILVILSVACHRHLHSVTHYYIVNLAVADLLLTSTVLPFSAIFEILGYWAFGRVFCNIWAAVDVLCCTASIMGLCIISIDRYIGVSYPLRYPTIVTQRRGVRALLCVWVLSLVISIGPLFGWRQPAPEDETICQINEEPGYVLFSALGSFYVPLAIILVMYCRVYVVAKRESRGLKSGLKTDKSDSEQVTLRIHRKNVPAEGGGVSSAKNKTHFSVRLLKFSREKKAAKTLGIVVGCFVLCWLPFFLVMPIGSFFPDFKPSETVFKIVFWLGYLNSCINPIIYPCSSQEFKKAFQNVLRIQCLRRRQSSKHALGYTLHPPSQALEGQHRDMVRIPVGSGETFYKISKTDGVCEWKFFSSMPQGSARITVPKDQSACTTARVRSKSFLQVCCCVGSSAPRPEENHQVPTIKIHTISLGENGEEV
As to the kind of experiment: Inhibitory activity against Alpha-1 adrenergic receptor by 3H ligand binding experiments. The format is protein assay. The method, boiled down:
as §3

Data set [10] deals with Canis familiaris. As to the kind of experiment: Compound was tested for anti-apomorphine effect in 2 dogs and the vomiting frequency expressed at a dose of 1.0 mg/kg perorally. In kind it is functional, Canis lupus familiaris. The settings on record: route oral. Summed up: (§4)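 Dogs received oral test article, then were challenged with apomorphine, and vomiting frequency was counted; saline controls were run. ED50 with 95% confidence limits was derived by probit analysis. Significance versus control was tested by Student's t test.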

The species named for data set [11] is Canis familiaris. The experiment in a line: Effective dose required to inhibit 50% of apomorphine effect. The format is functional. The settings on record: Canis lupus familiaris. Summed up:
as §4

Data set [12] has as its system Mus musculus. As to the kind of experiment: Toxicity tested in mouse and expressed as number of dead mouse / number of mouse used after a dose of 1.0 g/kg perorally; + slight toxicity. In kind it is organism-based. The settings on record: in vivo, po, 1000 mg/kg. Summed up: as §2
Data set [13] relates to Rattus norvegicus. As to the kind of experiment: Gastric emptying of phenol red semisolid meal in rats at the dose of 0.2 mg/kg administered perorally. The settings on record: route oral. In kind it is functional.

`COc1cc(N)c(Cl)cc1C(=O)NCC1CN(Cc2ccccc2)CCO1` (stereo not drawn): the GE with Mus musculus [1] is 41%; in the data set on Mus musculus [2], 59%; with Rattus norvegicus [4], 18%; in the data set with Rattus norvegicus [5] it was 39%; with Rattus norvegicus [6] it was 16%. The Acute toxicity entry in the data set on Mus musculus [3] is given as “Partially active”.
`COc1cc(N)c(Cl)cc1C(=O)NCC1CN(Cc2cccc(C#N)c2)CCO1` (stereo not drawn): the Acute toxicity entry in the data set on Mus musculus [7] is given as “potent toxicity”. In the data set with Rattus norvegicus [5], the GE was found to be 42%.
Regarding `COc1cc(N)c(Cl)cc1C(=O)NC1CCN(CCCOc2ccc(F)cc2)CC1OC` (stereo not drawn) [CISAPRIDE], the IC50 in data set [8] turned out to be 4470 nM; in data set [9] it was 110 nM. For the same molecule, the Vomiting frequency in the data set on Canis familiaris [10] turned out to be 6. Further, the ED50 in the data set listed under Canis familiaris [11] is > 1 mg/kg. The same molecule came in with a GE with Rattus norvegicus [5] of 47%.
On to `COc1cc(N)c(Cl)cc1C(=O)NCC1CN(Cc2cccc(C(F)(F)F)c2)CCO1` (stereo not drawn), for which the Acute toxicity result in the data set on Mus musculus [3] is on record as “moderate toxicity”. In the data set on Rattus norvegicus [5], the GE is listed as 43%.
As to `COc1cc(N)c(Cl)cc1C(=O)NCC1CN(Cc2ccc(C#N)cc2)CCO1` (stereo not drawn), the GE in the data set with Mus musculus [1] turned out to be 15%; in the data set on Mus musculus [2], 44%; in the data set on Rattus norvegicus [13], 0%; in the data set on Rattus norvegicus [4], 21%; with Rattus norvegicus [5] it was 49%; with Rattus norvegicus [6], 36%. Further, the Acute toxicity result with Mus musculus [12] is on record as “slight toxicity”.
With `CCOc1cc(N)c(Cl)cc1C(=O)NCC1CN(Cc2ccc(F)cc2F)CCO1` (stereo not drawn), the GE with Mus musculus [1] amounted to 83%; with Mus musculus [2], 89%; in the data set with Rattus norvegicus [13], 0%; in the data set on Rattus norvegicus [4] it was 42%; in the data set on Rattus norvegicus [5], 76%; with Rattus norvegicus [6] it was 76%.
For the molecule `COc1cc(N)c(Cl)cc1C(=O)NCC1CN(C(C)c2ccccc2)CCO1` (stereo not drawn), the Acute toxicity entry in the data set with Mus musculus [7] is “potent toxicity”. In the data set on Rattus norvegicus [5], this molecule returned a GE of 42%.
Turning to `CCOc1cc(N)c(Cl)cc1C(=O)NCC1CN(Cc2ccccc2)CCO1` (stereo not drawn), the GE in the data set on Mus musculus [1] was determined as 35%; in the data set with Mus musculus [2], 23%; in the data set with Rattus norvegicus [4] it was 34%; in the data set on Rattus norvegicus [5] it was 54%; in the data set on Rattus norvegicus [6], 58%. Besides, the Acute toxicity result in the data set on Mus musculus [12] is given as “Partially active”.
For the molecule `CCOc1cc(N)c(Cl)cc1C(=O)NCC1CN(Cc2ccc(Cl)cc2)CCO1` (stereo not drawn), the GE in the data set with Mus musculus [1] was 0%; in the data set on Mus musculus [2], 21%; in the data set on Rattus norvegicus [13], 37%; in the data set on Rattus norvegicus [4], 50%; with Rattus norvegicus [5], 63%; in the data set on Rattus norvegicus [6] it was 65%. Also, the Acute toxicity result with Mus musculus [12] is “slight toxicity”.
Regarding `CCOc1cc(N)c(Cl)cc1C(=O)NCC1CN(Cc2cccc(Cl)c2)CCO1` (stereo not drawn), the Acute toxicity result with Mus musculus [3] is “moderate toxicity”. The molecule also displayed a GE in the data set with Rattus norvegicus [5] of 58%.
Take `COc1cc(N)c(Cl)cc1C(=O)NCC1CN(Cc2ccc(Cl)cc2)CCO1` (stereo not drawn): the Acute toxicity result with Mus musculus [3] is on record as “moderate toxicity”. In addition, the GE with Rattus norvegicus [5] amounted to 36%.
In the case of `CCOc1cc(NC(C)=O)c(Cl)cc1C(=O)NCC1CN(Cc2ccc(F)cc2)CCO1` (stereo not drawn), the GE was determined as 75% in the data set with Mus musculus [1]; 82% in the data set on Mus musculus [2]; 33% in the data set on Rattus norvegicus [13]; 22% in the data set on Rattus norvegicus [4]; 74% with Rattus norvegicus [5]; 0% in the data set on Rattus norvegicus [6].
Consider `CCOc1cc(N)c(Cl)cc1C(=O)NCC1CN(C(C)c2ccccc2)CCO1` (stereo not drawn), for which the Acute toxicity result in the data set with Mus musculus [7] is reported as “potent toxicity”. This molecule showed a GE in the data set on Rattus norvegicus [5] of 44%.
As to `CCOc1cc(N)c(Cl)cc1C(=O)NCC1CN(Cc2ccc(C#N)cc2)CCO1` (stereo not drawn), the Acute toxicity entry with Mus musculus [12] is “slight toxicity”. The GE in the data set on Rattus norvegicus [5] is reported as 46%.
With `COc1cc(N)c(Cl)cc1C(=O)NCC1CN(Cc2c(F)c(F)c(F)c(F)c2F)CCO1` (stereo not drawn), the Acute toxicity result with Mus musculus [12] is listed as “slight toxicity”. The same molecule came in with a GE with Rattus norvegicus [5] of 39%.
Turning to `CCOc1cc(N)c(Cl)cc1C(=O)NCC1CN(Cc2cccc(C(F)(F)F)c2)CCO1` (stereo not drawn), the GE in the data set on Mus musculus [1] is given as 4%; in the data set with Mus musculus [2], 21%; in the data set on Rattus norvegicus [13] it was 32%; in the data set on Rattus norvegicus [4], 37%; in the data set on Rattus norvegicus [5] it was 58%; with Rattus norvegicus [6] it was 22%. In addition, the Acute toxicity entry in the data set with Mus musculus [12] is on record as “slight toxicity”.
For `CCOc1cc(N)c(Cl)cc1C(=O)NCC1CN(Cc2ccc(F)cc2)CCO1` (stereo not drawn) [MOSAPRIDE], the GE was determined as 44% in the data set with Mus musculus [1]; 37% in the data set with Mus musculus [2]; 44% in the data set on Rattus norvegicus [13]; 46% in the data set with Rattus norvegicus [4]; 61% with Rattus norvegicus [5]; 79% in the data set with Rattus norvegicus [6]. In addition, the Acute toxicity entry in the data set on Mus musculus [3] is given as “Partially active”.

One may read the IC50 as the point on the concentration scale where inhibition reaches its midpoint. What is called ED50 is the dose that gives a 50% effect, or the effect in half of the subjects. Low values mean an effect at a small dose, high ones a need for a large dose.
